Experimental data: ChEMBL document CHEMBL5252546, “Salutaxel, a Conjugate of Docetaxel and a Muramyl Dipeptide (MDP) Analogue, Acts as Multifunctional Prodrug That Inhibits Tumor Growth and Metastasis” (J Med Chem, 2018)
Values belong to the compound of their own block, whether it stands above or below them. Active and inactive are the calls of the source. No cut-off for these calls is given here.

Experiments:
[1] = MRT in mouse plasma implanted with mouse 4T1 cells at 5.7 mg/kg,iv measured upto 72 hrs; type: ADME, organism-based
[2] = Half life in mouse plasma implanted with mouse 4T1 cells at 5.7 mg/kg,iv measured upto 72 hrs; type: ADME, organism-based
[3] = Toxicity in BALB/c mouse xenografted with human NCI-H1975 cells assessed as body weight loss at 5.7 mg/kg,iv administrated once per week for 3 weeks; type: organism-based; details: in vivo, 504 h
In short: (§1)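 Nude BALB/c nu/nu mice received subcutaneous human tumour cells into the right flank. Dosing started at mean tumour volume of 100–120 mm3, iv once weekly for 3 weeks; the taxane arm was an equimolar control. Body weight and overt side effects were monitored. Mean ± SEM, n = 8.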

[4] = Toxicity in BALB/c mouse xenografted with human A549/Taxol cells assessed as body weight loss at 5.7 mg/kg,iv administrated once per week for 3 weeks; type: organism-based, A549/TR; details: in vivo, 504 h; in short: as §1
[5] = in vivo; details: mouse, tumor, iv, 5.7 mg/kg
[6] = MRT in mouse plasma implanted with mouse 4T1 cells at 10 mg/kg,iv measured upto 72 hrs; type: ADME, organism-based
[7] = Drug concentration in rat brain at 4 mg/kg,iv measured after 24 hrs; type: ADME, organism-based; details: in vivo
In short: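 Rats received 4 mg/kg iv. Parent drug and released docetaxel were assayed in tissues and plasma from the first sampling at 0.25 h to 24 h. The lower limit of quantitation was 200 ng/g.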

[8] = Chronic toxicity in male Beagle dog at 3 to 18 mg/kg,iv administered once per week for 30 days; type: organism-based, Canis lupus familiaris; details: in vivo, 720 h, dose 3-18 mg/kg, time 30 day
In short: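 Long-term toxicity: rats given iv 2, 4 or 8 mg/kg and dogs 3, 6 or 18 mg/kg once weekly over 30 days; toxicokinetics recorded; highest non-severely toxic dose determined by sex.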

[9] = Drug excretion in rat urine at 4 mg/kg,iv measured upto 72 hrs; type: ADME, organism-based; details: read-out: Drug excretion
[10] = Drug metabolism in rat urine assessed as metabolite MDA-205 formation at 4 mg/kg,iv measured after 24 hrs; type: ADME, organism-based; details: in vivo
[11] = Volume of distribution at steady state in male Beagle dog at 4 mg/kg,iv measured upto 24 hrs; type: ADME, organism-based, Canis lupus familiaris; details: in vivo, read-out: Vdss
[12] = Volume of distribution at steady state in female rat at 4 mg/kg,iv measured upto 24 hrs; type: ADME, organism-based; details: in vivo, read-out: Vdss
[13] = Clearance in female Beagle dog at 4 mg/kg,iv measured upto 24 hrs; type: ADME, organism-based, Canis lupus familiaris; details: in vivo
In short: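 Beagle dogs were given a single iv infusion at 1, 2 or 4 mg/kg. Plasma parent drug and released docetaxel were followed over time. Cmax, Tmax, AUC, MRT, t1/2, CL and Vss were reported by sex and for all dogs combined.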

[14] = Clearance in male rat at 8 mg/kg,iv measured upto 24 hrs; type: ADME, organism-based; details: in vivo
In short: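 Rats were given a single iv injection at 2, 4 or 8 mg/kg. Plasma parent drug and released docetaxel were followed over time. Cmax, Tmax, AUC, MRT, t1/2, CL and Vss were reported for males, females and all animals combined.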

[15] = Half life in Beagle dog at 4 mg/kg,iv measured upto 24 hrs; type: ADME, organism-based, Canis lupus familiaris; details: in vivo
[16] = Half life in male Beagle dog at 4 mg/kg,iv measured upto 24 hrs; type: ADME, organism-based, Canis lupus familiaris; details: in vivo
[17] = MRT (0 to infinity) in male Beagle dog at 2 mg/kg,iv measured upto 24 hrs; type: ADME, organism-based, Canis lupus familiaris; details: in vivo
[18] = MRT (0 to infinity) in rat at 4 mg/kg,iv measured upto 24 hrs; type: ADME, organism-based; details: in vivo
[19] = AUC (0-infinity) in male Beagle dog at 4 mg/kg,iv measured upto 24 hrs; type: ADME, organism-based, Canis lupus familiaris; design: dose 4 mg/kg, time < 24 hrs, route iv; details: in vivo
In short: (§2)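 Single iv dose: rats 2, 4 or 8 mg/kg by intravenous injection; Beagle dogs 1, 2 or 4 mg/kg by intravenous infusion. Plasma concentration–time data were analysed by sex and pooled. Reported parameters: Cmax, Tmax, AUC0−t, AUC0−∞, MRT0−∞, t1/2, CL, Vss, given as mean ± SD.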

[20] = AUC (0-infinity) in Beagle dog at 2 mg/kg,iv measured upto 24 hrs; type: ADME, organism-based, Canis lupus familiaris; design: dose 2 mg/kg, time < 24 hrs, route iv; details: in vivo; in short: as §2
[21] = AUC (0-t) in female rat at 8 mg/kg,iv measured upto 24 hrs; type: ADME, organism-based; design: dose 8 mg/kg, time < 24 hrs, route iv; details: in vivo; in short: as §2
[22] = AUC (0-t) in male rat at 2 mg/kg,iv measured upto 24 hrs; type: ADME, organism-based; design: time < 24 hrs, dose 2 mg/kg, route iv; details: in vivo; in short: as §2
[23] = Toxicity in BALB/c mouse xenografted with human HCT-116 cells assessed as body weight loss at 10 mg/kg,iv administrated once per week for 3 weeks; type: organism-based; details: in vivo, 504 h
[24] = Stability in mouse hepatocyte assessed as compound remaining at 3 uM incubated upto 120 mins; type: ADME, cell-based; details: hepatocytes, 2 h
[25] = Stability in monkey plasma assessed as compound remaining at 1 uM incubated for 6 hrs; type: ADME, cell-free, Macaca mulatta; details: rhesus monkey
[26] = Stability in human plasma assessed as compound remaining at 40 uM incubated for 6 hrs; type: ADME, cell-free
[27] = test system: MDA-MB-468; assay: Antiproliferative activity against human MDA-MB-468 cells assessed inhibition of cell growth incubated for 72 hrs by SRB assay; type: functional, cell-based; details: MDA-MB-468, 72 h
[28] = test system: NCI-H23; assay: Antiproliferative activity against human NCI-H23 cells assessed inhibition of cell growth incubated for 72 hrs by SRB assay; type: functional, cell-based; details: NCI-H23, 72 h
[29] = test system: 4T1; assay: Antitumor activity against mouse 4T1 cells implanted in BALB/c mouse assessed as decrease in spleen MDSC cells at 20 mg/kg,iv measured after 28 days (reference value: 38%); type: functional; design: scale not given: the % may be the effect or the level left; details: time 28 day
[30] = test system: 4T1; assay: Antitumor activity against mouse 4T1 cells implanted in BALB/c mouse assessed as decrease in serum MMP9 level at 10 mg/kg,iv administrated once per week for 4 weeks by ELISA; type: functional, organism-based
In short: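 4T1 fat-pad model in BALB/c mice, iv 5–20 mg/kg once weekly for 4 weeks, with vehicle and naive groups; serum MMP9, TIMP-1, IL-6 and S100A9 measured by mouse ELISA kits.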

[31] = test system: 4T1; assay: Antitumor activity against mouse 4T1 cells implanted in BALB/c mouse assessed as decrease in spleen MMP2 expression level at 5 to 20 mg/kg,iv administrated once per week for 4 weeks by western blot assay; type: functional, organism-based; details: dose 5-20 mg/kg
In short: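 4T1 fat-pad model in BALB/c mice, iv once weekly for 4 weeks; MMP9, MMP2 and NOD1 in spleen, lung and tumour by western blot, β-actin loading control; bands averaged over five mice per group, representative of two independent experiments.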

[32] = test system: 4T1; assay: Antitumor activity against mouse 4T1 cells implanted in BALB/c mouse assessed as decrease in S100A9 mRNA expression in lung at 20 mg/kg,iv administrated qd for 2 days by qRT-PCR analysis; type: functional, organism-based; details: time 2.0 day
In short: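 Day 19 after 4T1 implantation, mice randomised into five groups; iv vehicle or 20 mg/kg plus ip C12-iE-DAP (50 μg/mouse) and MDP (100 μg/mouse) once daily for 2 days; killed after 48 h; lung mRNA for MMP8, MMP9, PROK2, S100A8, S100A9 and IL-1β by qPCR; mean ± SEM.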

- MRT [1]: 137 min
- half-life [2]: 217 min
- AUC(0-t) at 72 h [5]: 27 µM·h
Compound: CC(=O)O[C@@]12CO[C@@H]1C[C@H](O)[C@@]1(C)C(=O)[C@H](O)C3=C(C)[C@@H](OC(=O)[C@H](O)[C@@H](NC(=O)OC(C)(C)C)c4ccccc4)C[C@@](O)([C@@H](OC(=O)c4ccccc4)[C@H]21)C3(C)C [DOCETAXEL ANHYDROUS]
- Activity [3]: Non-Toxic
- Activity [4]: Non-Toxic

Compound: CC(=O)O[C@@]12CO[C@@H]1C[C@H](O)[C@@]1(C)C(=O)[C@H](O)C3=C(C)[C@@H](OC(=O)[C@H](OC(=O)CCC(=O)NCCCC[C@H](NC(=O)CC[C@@H](NC(=O)[C@H](C)NC(=O)/C=C/c4ccc(F)cc4Cl)C(N)=O)C(=O)O)[C@@H](NC(=O)OC(C)(C)C)c4ccccc4)C[C@@](O)([C@@H](OC(=O)c4ccccc4)[C@H]21)C3(C)C
- MRT [6]: 27 min
- Drug uptake [7]: Active
- Activity [8]: Non-Toxic
- dose excreted at 72 h [9]: 9.38%
- Drug metabolism [10]: Metabolite_Detected
- Vd [11]: 0.075 L/kg
- Vd [12]: 0.08 L/kg
- clearance [13]: 3.85 mL/min/kg
- clearance [14]: 2.55 mL/min/kg
- half-life [15]: 35.5 min
- half-life [16]: 36.6 min
- MRT inf [17]: 13.1 min
- MRT inf [18]: 19.1 min
- AUC(0-inf) [19]: 15300 ng·h/mL
- AUC(0-inf) [20]: 5950 ng·h/mL
- AUC(0-t) at 24 h [21]: 39300 ng·h/mL
- AUC(0-t) at 24 h [22]: 6090 ng·h/mL
- Activity [23]: Non-Toxic
- Stability [24]: Stable
- Stability [25]: Stable
- Stability [26]: Stable
- IC50 [27]: 16.3 nM
- IC50 [28]: 16.3 nM
- Activity [29]: 10.1%
- Activity [30]: Active
- Activity [31]: inactive
- Activity [32]: Active
